# Laboratory results from ChEMBL document CHEMBL4038304, “Chiral Indolylarylsulfone Non-Nucleoside Reverse Transcriptase Inhibitors as New Potent and Broad Spectrum Anti-HIV-1 Agents” (J Med Chem, 2017).
# Columns and labels:
# [1] = tested on: Human immunodeficiency virus 1; test: Antiviral activity against HIV1 harboring reverse transcriptase Y188L mutant infected in human […] cells assessed as protection against virus-induced cytopathic effect measured on day 5 post infection by MTT assay; assay type: functional, cell-based; conditions: Human immunodeficiency virus 1, 120 h
# [2] = tested on: Human immunodeficiency virus 1; test: Antiviral activity against HIV1 NL4-3 infected in human […] cells assessed as protection against virus-induced cytopathic effect measured on day 5 post infection by MTT assay; assay type: functional, cell-based; conditions: Human immunodeficiency virus 1, NL4-3, 120 h
# Outline: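 Values are means of two to three independent experiments, each run in triplicate. The lowest detectable concentration is reported where activity fell below the assay limit.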
# [3] = tested on: Human immunodeficiency virus 1; test: Antiviral activity against HIV1 harboring reverse transcriptase Y181C mutant infected in human […] cells assessed as protection against virus-induced cytopathic effect measured on day 5 post infection by MTT assay; assay type: functional, cell-based; conditions: Human immunodeficiency virus 1, 120 h
# [4] = tested on: Human immunodeficiency virus 1; test: Ratio of EC50 for HIV-1 harboring reverse transcriptase K103N/[…] double mutant infected in human MT4 cells to EC50 for HIV1 NL4-3 infected in human MT4 cells; assay type: functional
# Outline: (§1)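 Fold change calculated as EC50 against the stated resistant mutant HIV-1 strain divided by EC50 against wild-type NL4-3. Both EC50s come from MTT read-out of virus-induced death in MT-4 cells, mean of two to three independent experiments each in triplicate.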
# [5] = tested on: Human immunodeficiency virus 1; test: Antiviral activity against HIV1 harboring reverse transcriptase K103N /[…] double mutant infected in human […] cells assessed as protection against virus-induced cytopathic effect measured on day 5 post infection by MTT assay; assay type: functional, cell-based; conditions: Human immunodeficiency virus 1, 120 h
# [6] = tested on: Human immunodeficiency virus 1; test: Antiviral activity against HIV1 harboring reverse transcriptase K103N mutant infected in human […] cells assessed as protection against virus-induced cytopathic effect measured on day 5 post infection by MTT assay; assay type: functional, cell-based; conditions: Human immunodeficiency virus 1, 120 h
# [7] = Cytotoxicity against human MT4 cells assessed as cell viability by MTT assay; assay type: cell-based
# Outline: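 Uninfected MT-4 cells scored for viability by MTT. […] Values are means of two to three independent experiments, each run in triplicate.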
# [8] = tested on: Human immunodeficiency virus 1; test: Ratio of EC50 for HIV-1 harboring reverse transcriptase Y181C mutant infected in human MT4 cells to EC50 for HIV1 NL4-3 infected in human MT4 cells; assay type: functional; outline: as §1
# [9] = tested on: Human immunodeficiency virus 1; test: Ratio of EC50 for HIV-1 harboring reverse transcriptase Y188L mutant infected in human MT4 cells to EC50 for HIV1 NL4-3 infected in human MT4 cells; assay type: functional; outline: as §1
# [10] = tested on: Human immunodeficiency virus 1; test: Ratio of EC50 for HIV-1 harboring reverse transcriptase K103N mutant infected in human MT4 cells to EC50 for HIV1 NL4-3 infected in human MT4 cells; assay type: functional; outline: as §1
# [11] = Selectivity index, ratio of CC50 for human MT4 cells to EC50 for HIV1 NL4-3 infected in human MT4 cells; assay type: toxicity, cell-based; conditions: read-out: Ratio CC50/EC50
# Outline: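 SI computed as CC50/EC50, using the MTT-based CC50 in uninfected MT-4 cells and the MTT-based EC50 against HIV-1 NL4-3-induced cell death in MT-4 cells. Experiments were run in triplicate, two to three times.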
Compound,EC50 [1],EC50 [2],EC50 [3],Ratio EC50 [4],EC50 [5],EC50 [6],CC50 [7],Ratio EC50 [8],Ratio EC50 [9],Ratio EC50 [10],selectivity ratio [11]
Cc1cc(C)cc(S(=O)(=O)c2c(C(=O)NC(C)C(=O)NCCc3cccs3)[nH]c3ccc(Cl)cc23)c1 (racemic),> 9800 nM,0.6 nM,129 nM,>16336,> 9800 nM,18 nM,9500 nM,215,>16336,30,52800
COc1cccc(F)c1CNC(=O)c1[nH]c2ccc(Cl)cc2c1S(=O)(=O)c1cc(C)cc(C)c1,,0.6 nM,399 nM,46243,27700 nM,0.6 nM,> 49900 nM,665,,1,> 83200
Cc1cc(C)cc(S(=O)(=O)c2c(C(=O)NCC(=O)NCc3ccncc3)[nH]c3ccc(Cl)cc23)c1,1400 nM,0.2 nM,20 nM,30430,6090 nM,190 nM,> 48900 nM,100,,,> 245000
Cc1cc(C)cc(S(=O)(=O)c2c(C(=O)NC(C)C(=O)NCc3ccco3)[nH]c3ccc(Cl)cc23)c1 (racemic),2430 nM,0.6 nM,27 nM,>7521,4510 nM,1.9 nM,24200 nM,45,4053,3,> 40400
Cc1cc(C)cc(S(=O)(=O)c2c(C(=O)NC(c3ccc(Cl)cc3)C3CC3)[nH]c3ccc(Cl)cc23)c1 (racemic),,133 nM,,,,,> 47400 nM,,,,> 359
Cc1cc(C)cc(S(=O)(=O)c2c(C(=O)NCC(=O)NC(C)c3ccncc3)[nH]c3ccc(Cl)cc23)c1 (racemic),610 nM,0.6 nM,0.6 nM,22227,13300 nM,38 nM,47000 nM,1,1017,64,> 78400
Cc1cc(C)cc(S(=O)(=O)c2c(C(=O)NCC(=O)NC(C)c3ccccc3)[nH]c3ccc(Cl)cc23)c1 (racemic),1620 nM,0.6 nM,76 nM,>48978,> 29400 nM,210 nM,29400 nM,127,2703,350,> 49000
Cc1cc(C)cc(S(=O)(=O)c2c(C(=O)NCc3cccc(F)c3F)[nH]c3ccc(Cl)cc23)c1,,0.7 nM,2 nM,>73046,> 51100 nM,0.7 nM,> 51100 nM,2.9,,1,> 73000
Cc1cc(C)cc(S(=O)(=O)c2c(C(=O)NC(C)C(=O)NCc3ccccc3F)[nH]c3ccc(Cl)cc23)c1 (racemic),4240 nM,0.6 nM,93 nM,>38775,> 23300 nM,26 nM,23300 nM,155,7067,43,23300
Cc1cc(C)cc(S(=O)(=O)c2c(C(=O)NCC(=O)NCCc3cccs3)[nH]c3ccc(Cl)cc23)c1,> 3580 nM,3.8 nM,321 nM,>941,> 3580 nM,1340 nM,35700 nM,84,>941,352,9480
Cc1cc(C)cc(S(=O)(=O)c2c(C(=O)NC(CF)c3ccccc3)[nH]c3ccc(Cl)cc23)c1 (racemic),,0.7 nM,82 nM,39030,27300 nM,0.7 nM,49200 nM,117,,1,> 70300
Cc1cc(C)cc(S(=O)(=O)c2c(C(=O)Nc3cc(C#N)ccn3)[nH]c3ccc(Cl)cc23)c1,,0.6 nM,2.2 nM,>89622,> 53800 nM,0.6 nM,> 53800 nM,3.7,,1,> 89600
Cc1ccnc2c1NC(=O)c1cccnc1N2C1CC1 [NEVIRAPINE],> 3760 nM,112 nM,> 3760 nM,,> 3760 nM,> 3760 nM,> 18800 nM,,,,
Cc1cc(C)cc(S(=O)(=O)c2c(C(=O)NC(C)C(=O)NC(C)c3ccncc3)[nH]c3ccc(Cl)cc23)c1 (racemic),12900 nM,0.6 nM,167 nM,>60805,> 36500 nM,7.4 nM,21900 nM,278,21488,12,> 36500
Cc1cc(C)cc(S(=O)(=O)c2c(C(=O)NC(C)C(=O)NC(C)c3ccccc3F)[nH]c3ccc(Cl)cc23)c1 (racemic),> 15200 nM,0.6 nM,108 nM,10790,6470 nM,36 nM,15200 nM,180,>25387,60,> 25400
Cc1cc(C)cc(S(=O)(=O)c2c(C(=O)NCC(=O)NC(C)c3ccccc3F)[nH]c3ccc(Cl)cc23)c1 (racemic),3670 nM,0.6 nM,13 nM,>38345,> 23000 nM,387 nM,> 23000 nM,19,6118,552,> 38300
Cc1cc(C)cc(S(=O)(=O)c2c(C(=O)NCc3n[nH]c4ccccc34)[nH]c3ccc(Cl)cc23)c1,142 nM,0.6 nM,0.6 nM,913,548 nM,0.6 nM,> 50700 nM,1,237,1,> 84500
Cc1cc(C)cc(S(=O)(=O)c2c(C(=O)NC(C)C(=O)NCCn3c(C)cnc3[N+](=O)[O-])[nH]c3ccc(Cl)cc23)c1 (racemic),4770 nM,0.2 nM,170 nM,26405,5280 nM,170 nM,16000 nM,850,23850,850,94200
Cc1cc(C)cc(S(=O)(=O)c2c(C(=O)NC(C)c3ccco3)[nH]c3ccc(Cl)cc23)c1 (racemic),350 nM,0.7 nM,22 nM,17195,12000 nM,109 nM,> 54700 nM,31,500,155,> 78200
Cc1cc(C)cc(S(=O)(=O)c2c(C(=O)NCC(=O)N[C@@H](C)c3ccncc3)[nH]c3ccc(Cl)cc23)c1,3050 nM,0.7 nM,2.5 nM,,4630 nM,438 nM,,,,,
Cc1cc(C)cc(S(=O)(=O)c2c(C(=O)NC(C)c3cc(F)cc(F)c3)[nH]c3ccc(Cl)cc23)c1 (racemic),,0.6 nM,716 nM,>82843,> 49700 nM,1.2 nM,> 49700 nM,1198,,2,> 82800
Cc1cc(C)cc(S(=O)(=O)c2c(C(=O)NCC(=O)N[C@H](C)c3ccncc3)[nH]c3ccc(Cl)cc23)c1,3270 nM,0.7 nM,5.71 nM,,12200 nM,152 nM,,,,,
Cc1cn([C@H]2C[C@H](N=[N+]=[N-])[C@@H](CO)O2)c(=O)[nH]c1=O [ZIDOVUDINE],33 nM,3.7 nM,6 nM,,16 nM,16 nM,> 30600 nM,1.6,8.9,4.3,> 8270
